Assay results published in ChEMBL document CHEMBL1133662, “Novel 3-aminomethyl- and 4-aminopiperidine analogues of 1-[2-(diphenylmethoxy)ethyl]-4-(3-phenylpropyl)piperazines: synthesis and evaluation as dopamine transporter ligands” (J Med Chem, 2000).

Assays:
[1] = target: T1, Sodium-dependent dopamine transporter (Homo sapiens, UniProt Q01959); assay: Inhibition of [125I]RTI-55 binding to dopamine transporter
Summary of the method: (§1)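 Membranes from HEK 293 cells expressing human DAT or SERT, lysed in 2 mM HEPES/1 mM EDTA, pelleted at 30000g and resuspended in 0.32 M sucrose (about 15 µg protein per assay). Incubated 90 min at room temperature in the dark, then filtered. Duplicate competition curves; IC50 converted to Ki by Cheng-Prusoff.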

[2] = Discrimination ratio of [3H]-DA reuptake/DAT binding; format: functional
[3] = target: T2, Sodium-dependent serotonin transporter (Homo sapiens, UniProt P31645); assay: Binding affinity for serotonin transporter using [125I]RTI-55; summary of the method: as §1
[4] = target: T1, Sodium-dependent dopamine transporter; assay: Inhibition of [3H]dopamine reuptake in HEK293 cells expressing human dopamine transporter; format: cell-based
Summary of the method: (§2)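 Confluent HEK 293 cells expressing human SERT or DAT were scraped into PBS and used as a suspension in Krebs HEPES at 25 °C. Drug (six concentrations, triplicate) was preincubated with cells 10 min. [3H]5-HT or [3H]DA (0.020 µM final) was added for 10 min, then uptake was stopped by filtration onto polyethyleneimine-soaked GF/C filters. IC50 from three independent experiments.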

[5] = Discrimination ratio of [3H]5-HT reuptake/SERT binding; format: functional
[6] = target: Monoamine transporters; Norepinephrine & dopamine (Homo sapiens) (UniProt Q01959+P23975); assay: Selectivity ratio of NET/DAT; format: protein assay
[7] = target: T3, Sodium-dependent noradrenaline transporter (Homo sapiens, UniProt P23975); assay: Inhibition of [3H]NE reuptake by human norepinephrine transporter expressed in HEK293 cells; format: cell-based
[8] = target: T2, Sodium-dependent serotonin transporter; assay: Inhibition of [3H]5-HT reuptake in HEK293 cells expressing human serotonin transporter; format: cell-based; summary of the method: as §2
[9] = target: Monoamine transporters; serotonin & dopamine (Homo sapiens) (UniProt P31645+Q01959); assay: Selectivity ratio of SERT/DAT; format: protein assay
[10] = target: T3, Sodium-dependent noradrenaline transporter; assay: Binding affinity at the norepinephrine transporter was measured using [125I]RTI-55 as a radioligand

Monoamine transporters; Norepinephrine & dopamine (Homo sapiens), sequence (P23975 whole entry, looked up): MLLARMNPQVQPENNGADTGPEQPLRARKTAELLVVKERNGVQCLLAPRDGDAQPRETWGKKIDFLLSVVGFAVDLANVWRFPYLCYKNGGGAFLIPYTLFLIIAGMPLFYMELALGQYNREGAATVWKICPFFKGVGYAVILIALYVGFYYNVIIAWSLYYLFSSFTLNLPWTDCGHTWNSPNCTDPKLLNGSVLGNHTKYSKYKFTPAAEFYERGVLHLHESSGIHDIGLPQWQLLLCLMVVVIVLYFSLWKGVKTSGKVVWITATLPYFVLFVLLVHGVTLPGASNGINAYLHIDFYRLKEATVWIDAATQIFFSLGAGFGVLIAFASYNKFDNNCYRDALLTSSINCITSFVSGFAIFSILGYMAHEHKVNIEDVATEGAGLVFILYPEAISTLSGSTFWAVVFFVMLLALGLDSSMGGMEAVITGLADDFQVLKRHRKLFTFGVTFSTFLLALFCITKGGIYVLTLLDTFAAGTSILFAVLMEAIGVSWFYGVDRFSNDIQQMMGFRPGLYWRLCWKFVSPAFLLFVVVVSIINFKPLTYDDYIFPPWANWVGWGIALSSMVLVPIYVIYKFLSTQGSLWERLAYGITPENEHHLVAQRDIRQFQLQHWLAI
Monoamine transporters; Norepinephrine & dopamine (Homo sapiens), sequence (Q01959 whole entry, looked up): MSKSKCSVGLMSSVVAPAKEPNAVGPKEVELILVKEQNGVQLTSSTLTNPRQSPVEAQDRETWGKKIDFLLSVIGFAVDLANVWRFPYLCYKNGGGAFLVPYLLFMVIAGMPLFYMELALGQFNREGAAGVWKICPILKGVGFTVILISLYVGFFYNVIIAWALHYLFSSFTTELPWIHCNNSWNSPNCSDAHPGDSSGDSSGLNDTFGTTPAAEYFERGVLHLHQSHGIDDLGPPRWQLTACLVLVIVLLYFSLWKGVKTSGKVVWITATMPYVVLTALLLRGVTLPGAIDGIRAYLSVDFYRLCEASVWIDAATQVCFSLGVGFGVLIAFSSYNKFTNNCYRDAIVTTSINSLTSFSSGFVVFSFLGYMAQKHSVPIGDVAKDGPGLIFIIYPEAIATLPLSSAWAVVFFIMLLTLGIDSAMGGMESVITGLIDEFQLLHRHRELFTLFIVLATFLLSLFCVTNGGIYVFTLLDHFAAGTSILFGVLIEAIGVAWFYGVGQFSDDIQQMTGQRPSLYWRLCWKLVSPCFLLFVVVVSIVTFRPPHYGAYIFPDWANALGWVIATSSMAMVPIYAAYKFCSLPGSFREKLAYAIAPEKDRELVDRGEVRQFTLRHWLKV
T3 sequence (P23975 whole entry): as the sequence (P23975 whole entry, looked up) above
T2 sequence (P31645 whole entry): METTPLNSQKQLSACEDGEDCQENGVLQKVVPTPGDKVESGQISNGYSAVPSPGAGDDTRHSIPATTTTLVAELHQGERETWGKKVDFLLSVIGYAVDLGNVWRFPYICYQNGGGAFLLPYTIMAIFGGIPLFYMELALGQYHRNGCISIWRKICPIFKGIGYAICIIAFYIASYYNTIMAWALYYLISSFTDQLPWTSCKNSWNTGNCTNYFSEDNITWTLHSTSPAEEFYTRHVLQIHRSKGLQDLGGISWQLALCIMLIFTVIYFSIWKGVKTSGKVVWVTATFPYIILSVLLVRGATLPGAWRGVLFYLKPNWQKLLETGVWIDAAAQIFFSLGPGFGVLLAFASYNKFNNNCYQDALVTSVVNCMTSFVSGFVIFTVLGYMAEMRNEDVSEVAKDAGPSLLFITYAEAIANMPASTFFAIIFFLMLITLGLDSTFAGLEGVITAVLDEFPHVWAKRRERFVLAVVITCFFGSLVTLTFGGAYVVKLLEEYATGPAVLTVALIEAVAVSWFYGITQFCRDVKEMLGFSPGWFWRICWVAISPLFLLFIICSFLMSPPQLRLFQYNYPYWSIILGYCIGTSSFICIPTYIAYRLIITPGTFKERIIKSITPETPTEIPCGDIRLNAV
Monoamine transporters; serotonin & dopamine (Homo sapiens), sequence (P31645 whole entry, looked up): as the sequence (P31645 whole entry) above
Monoamine transporters; serotonin & dopamine (Homo sapiens), sequence (Q01959 whole entry, looked up): as the sequence (Q01959 whole entry, looked up) above
T1 sequence (Q01959 whole entry): as the sequence (Q01959 whole entry, looked up) above

Structure (SMILES) | Ki [1] [µM] | Discrimination ratio [2] | Ki [3] [µM] | IC50 [4] [µM] | Discrimination ratio [5] | Selectivity ratio [6] | IC50 [7] [µM] | IC50 [8] [µM] | Selectivity ratio [9] | Ki [10] [µM]
Fc1ccc(CCNC2CCN(CCOC(c3ccccc3)c3ccccc3)CC2)cc1 | 0.11 | 2.9 | 0.22 | 0.32 | 2.1 | 0.7 | 0.17 | 0.47 | 2 | 0.079
c1ccc(CCCNCC2CCCN(CCOC(c3ccccc3)c3ccccc3)C2)cc1 (configuration not stated) | 0.07 | 1.5 | 0.32 | 0.105 | 2.5 | 0.6 | 0.048 | 0.77 | 4.5 | 0.041
CN(CCc1ccc(F)cc1)CC1CCCN(CCOC(c2ccccc2)c2ccccc2)C1 (configuration not stated) | 0.09 | 14 | 0.53 | 1.26 | 4 | 1.3 | 0.35 | 2.13 | 5.9 | 0.11
Fc1ccc(CCNCC2CCCN(CCOC(c3ccccc3)c3ccccc3)C2)cc1 (configuration not stated) | 0.087 | 4.2 | 0.89 | 0.364 | 2.1 | 2.1 | 0.19 | 1.83 | 10.2 | 0.19
CN(CCCc1ccccc1)C1CCN(CCOC(c2ccccc2)c2ccccc2)CC1 | 0.34 | 0.6 | 0.087 | 0.21 | 3.6 | 0.1 | 0.18 | 0.31 | 0.3 | 0.042
Fc1ccc(CCN2CCCC(CNCCOC(c3ccccc3)c3ccccc3)C2)cc1 (configuration not stated) | 0.1 | 4.8 | 0.35 | 0.5 | 3.3 | 1.5 | 0.2 | 1.13 | 3.3 | 0.15
c1ccc(CCCNC2CCN(CCOC(c3ccccc3)c3ccccc3)CC2)cc1 | 0.16 | 2.5 | 0.055 | 0.39 | 7.1 | 0.8 | 0.23 | 0.39 | 0.4 | 0.12
CN(CCOC(c1ccccc1)c1ccccc1)C1CCN(CCCc2ccccc2)CC1 | 0.03 | 11.1 | 1.4 | 0.33 | 0.9 | 1 | 0.2 | 1.91 | 47.3 | 0.029
c1ccc(CCCN2CCN(CCOC(c3ccccc3)c3ccccc3)CC2)cc1 | – | – | – | – | – | – | 0.165 | – | – | 0.63
c1ccc(CN2CCC(NCCOC(c3ccccc3)c3ccccc3)CC2)cc1 | 0.083 | 3.2 | 2.16 | 0.27 | 0.9 | 2.1 | 0.087 | 1.86 | 26 | 0.18
c1ccc(CCCN2CCCC(CNCCOC(c3ccccc3)c3ccccc3)C2)cc1 (configuration not stated) | 0.018 | 8.1 | 0.21 | 0.15 | 3.8 | 1.3 | 0.097 | 0.82 | 11.9 | 0.023
